Experiments:
Cytochrome P450 3A4 [1] = target: T1, Cytochrome P450 3A4 (Homo sapiens, UniProt P08684); experiment: Binding affinity to His-tagged CYP3A4 (unknown origin) expressed in Escherichia coli DH5alpha assessed as formation of Soret band at 386 nm with low decrease in low-spin soret maxima at 416 nm by UV-vis spectrophotometric titration analysis; assay type: ADME; set-up: dose or concentration left out as unconfirmed
How it was run: (§1)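 Recombinant His-tagged enzyme expressed in E. coli with groESL chaperones, purified by Ni-NTA, CM-sepharose and S-200 gel filtration (Rz ≥1.3). Ligand added stepwise until heme absorbance stopped changing. Difference spectra taken against the ligand-free spectrum. Peak-minus-trough ΔAbs (388–418 nm) plotted against ligand concentration and fitted with equation 2 for Kd.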

Cytochrome P450 3A4 [2] = target: T1, Cytochrome P450 3A4; experiment: Inhibition of human recombinant CYP3A4 expressed in supersomes assessed as decrease in formation of D-luciferin at 1.89 uM using luciferin-IPA as substrate incubated for 10 mins in presence of NADPH by P450-Glo luminescence assay relative to control; assay type: ADME; details: recombinant enzyme
How it was run: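 P450-Glo assay with supersomes containing POR, cytochrome b5 and recombinant human CYP3A4, 0.1 pmol enzyme. Run in 100 mM KPO4 pH 7.4 with 3 μM Luciferin-IPA, started with NADPH, 10 min at 37 °C. Detection reagent added for 20 min at room temperature, then luminescence read. Final DMSO 0.1%.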

Cytochrome P450 3A4 [3] = target: T1, Cytochrome P450 3A4; experiment: Binding affinity to His-tagged CYP3A4 (unknown origin) expressed in Escherichia coli DH5alpha assessed as type 1 spectral shift to substrate-bound form by UV-vis spectrophotometric titration analysis; assay type: ADME; how it was run: as §1
Cytochrome P450 3A4 [4] = target: T1, Cytochrome P450 3A4; experiment: Inhibition of CYP3A4 in human liver microsomes assessed as formation of 1-hydroxymidazolam at 1.85 uM using midazolam as substrate incubated for 10 mins in presence of NADPH by LC-MS/MS analysis
ASPC1 [5] = experiment: Cytotoxicity against wild type human AsPC1 cells assessed as cell growth; assay type: cell-based
How it was run: (§2)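 Cells seeded at 10,000/well. Dox-inducible lines were induced with 100 ng/mL doxycycline, then treated 24 h later with compound at 16 two-fold dilutions (0.0003–10 μM) plus 5 μM midazolam, in 0.66% DMSO final, for 24 h. Phase-contrast confluence imaging followed. Values were normalized to six 0.66% DMSO replicates and fitted with a three-parameter log(inhibitor) vs response curve.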

Cytochrome P450 3A4 [6] = target: T1, Cytochrome P450 3A4; experiment: (§3) Induction of CYP3A4 in CRISPR/Cas9-mediated CYP3A5 knock-out and doxycycline-induced CYP3A4 overexpressing human AsPC1 cells assessed as increase in 1-hydroxymidazolam formation using midazolam as substrate pretreated with doxycycline for 24 hrs followed by incubation with compound at higher concentrations for 24 hrs by LC-MS/MS analysis; assay type: ADME, cell-based; details: aspc1, 24 h
How it was run: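 AsPC-1 CYP3A5−/− cells with Dox-inducible CYP3A4, 10,000 cells/well, induced with 100 ng/mL doxycycline. 24 h later given compound (16-point 1:2 series, 0.0003–10 μM) plus 5 μM midazolam, final DMSO 0.66%, for 24 h. Quenched with acetonitrile containing warfarin internal standard. 1-Hydroxymidazolam measured by LC-MS/MS and normalized to DMSO control (100%).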

Cytochrome P450 3A4 [7] = target: T1, Cytochrome P450 3A4; experiment: as §3, with “Inhibition” for “Induction”, “decrease” for “increase”, “compound” for “compound at higher concentrations”; assay type: ADME, cell-based
How it was run: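 AsPC-1 CYP3A5−/− cells with Dox-inducible CYP3A4, 10,000 cells/well, induced with 100 ng/mL doxycycline. Quenched with acetonitrile containing warfarin internal standard. 1-Hydroxymidazolam measured by LC-MS/MS and normalized to DMSO control (100%).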

ASPC1 [8] = experiment: Cytotoxicity against CRISPR/Cas9-mediated CYP3A5 knock-out and lentiviral pLVX-TRE3G-ZsGreen1-CYP3A4 transduced human AsPC1 cells overexpressing CYP3A4 assessed as cell growth; assay type: ADME, cell-based; how it was run: as §2
ASPC1 [9] = experiment: Cytotoxicity against CRISPR/Cas9-mediated CYP3A5 knock-out human AsPC1 cells assessed as cell growth; assay type: ADME, cell-based; how it was run: as §2
Cytochrome P450 2C9 = Cytochrome P450 2C9 (Homo sapiens, UniProt P11712); experiment: Inhibition of CYP2C9 in human liver microsomes assessed as formation of alpha-hydroxytolbutamide at 1.85 uM using tolbutamide as substrate incubated for 15 mins in presence of NADPH by LC-MS/MS analysis; assay type: ADME; details: 0.25 h
Cytochrome P450 2C9, sequence (P11712 whole entry): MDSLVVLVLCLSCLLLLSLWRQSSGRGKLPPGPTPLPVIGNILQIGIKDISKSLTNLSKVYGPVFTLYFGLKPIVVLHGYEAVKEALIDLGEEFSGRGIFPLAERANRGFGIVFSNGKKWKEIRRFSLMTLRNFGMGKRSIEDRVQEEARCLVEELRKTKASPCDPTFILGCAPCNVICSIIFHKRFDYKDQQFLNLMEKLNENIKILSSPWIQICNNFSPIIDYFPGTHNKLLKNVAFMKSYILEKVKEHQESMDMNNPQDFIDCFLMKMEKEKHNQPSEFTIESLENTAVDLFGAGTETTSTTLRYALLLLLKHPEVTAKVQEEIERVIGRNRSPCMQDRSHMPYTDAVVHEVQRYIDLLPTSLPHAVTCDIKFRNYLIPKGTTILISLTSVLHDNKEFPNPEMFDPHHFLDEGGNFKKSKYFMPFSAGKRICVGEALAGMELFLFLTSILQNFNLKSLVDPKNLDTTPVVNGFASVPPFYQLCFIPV
How it was run: (§4)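 Pooled human liver microsomes with 2 mM NADPH in 100 mM KPO4 pH 7.4, 5 mM MgCl2, 37 °C, technical triplicate, final DMSO 0.2%. Probe (substrate, level, protein, time): 1A2 tacrine 5 μM, 0.2 mg/mL, 10 min; 2B6 bupropion 100 μM, 0.25 mg/mL, 10 min; 2C8 amodiaquine 5 μM, 0.25 mg/mL, 10 min; 2C9 tolbutamide 100 μM, 0.5 mg/mL, 15 min; 2C19 mephenytoin 100 μM, 0.25 mg/mL, 60 min; 2D6 dextromethorphan 5 μM, 0.5 mg/mL, 10 min; 3A4 midazolam 2.5 μM or testosterone 50 μM, 0.25 mg/mL, 10 min. Methanol quench, metabolites measured by LC-MS/MS.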

ASPC1 [10] = experiment: Increase in CYP3A4 expression in CRISPR/Cas9-mediated CYP3A5 knock-out and doxycycline-induced CYP3A4 overexpressing human AsPC1 cells at 1 uM after 24 hrs by Western blot analysis; assay type: ADME, cell-based; details: aspc1, 24 h
How it was run: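 Overexpression was induced with 100 ng/mL doxycycline. […] Blots were probed with anti-CYP3A4 K03 (also detects CYP3A5) and β-actin, with infrared dye secondaries. Bands were normalized to actin across triplicate gels, with DMSO set as 1.0.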

Cytochrome P450 2B6 = target: T2, Cytochrome P450 2B6 (Homo sapiens, UniProt P20813); experiment: Inhibition of CYP2B6 in human liver microsomes assessed as formation of hydroxybupropion at 1.85 uM using bupropion as substrate incubated for 10 mins in presence of NADPH by LC-MS/MS analysis; assay type: ADME; how it was run: as §4
T2 sequence (P20813 whole entry): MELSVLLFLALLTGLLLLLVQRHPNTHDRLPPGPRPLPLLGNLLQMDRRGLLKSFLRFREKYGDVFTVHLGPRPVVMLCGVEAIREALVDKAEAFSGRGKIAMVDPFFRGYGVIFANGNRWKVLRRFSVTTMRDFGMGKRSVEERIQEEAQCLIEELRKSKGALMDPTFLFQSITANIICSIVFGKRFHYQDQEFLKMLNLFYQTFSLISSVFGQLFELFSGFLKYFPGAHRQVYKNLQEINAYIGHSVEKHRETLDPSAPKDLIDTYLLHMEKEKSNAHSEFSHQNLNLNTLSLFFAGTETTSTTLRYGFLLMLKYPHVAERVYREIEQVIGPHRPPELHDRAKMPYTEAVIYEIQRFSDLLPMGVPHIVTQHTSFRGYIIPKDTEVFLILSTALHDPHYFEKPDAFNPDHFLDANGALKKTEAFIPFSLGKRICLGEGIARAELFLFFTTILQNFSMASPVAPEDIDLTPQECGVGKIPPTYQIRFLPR

Cytochrome P450 1A2 = target: T3, Cytochrome P450 1A2 (Homo sapiens, UniProt P05177); experiment: Inhibition of CYP1A2 in human liver microsomes assessed as formation of hydroxytacrine at 1.85 uM using tacrine as substrate incubated for 10 mins in presence of NADPH by LC-MS/MS analysis; assay type: ADME; how it was run: as §4
T3 sequence (P05177 whole entry): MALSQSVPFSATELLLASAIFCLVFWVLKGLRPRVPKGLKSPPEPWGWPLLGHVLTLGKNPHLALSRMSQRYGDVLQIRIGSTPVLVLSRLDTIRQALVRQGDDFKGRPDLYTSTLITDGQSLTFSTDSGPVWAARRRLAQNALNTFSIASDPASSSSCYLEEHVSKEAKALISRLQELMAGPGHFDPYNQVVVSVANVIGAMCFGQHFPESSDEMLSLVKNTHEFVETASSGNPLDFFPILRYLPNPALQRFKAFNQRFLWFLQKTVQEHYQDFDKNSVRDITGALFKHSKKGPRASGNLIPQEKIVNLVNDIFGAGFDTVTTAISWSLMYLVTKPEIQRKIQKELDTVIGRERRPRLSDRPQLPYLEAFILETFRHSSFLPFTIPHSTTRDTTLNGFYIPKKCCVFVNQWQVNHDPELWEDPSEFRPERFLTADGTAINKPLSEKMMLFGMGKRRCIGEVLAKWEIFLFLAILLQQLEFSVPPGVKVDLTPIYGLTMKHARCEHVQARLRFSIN

CYP3A5 = CYP3A5 (Homo sapiens, UniProt P20815); experiment: Inhibition of human recombinant CYP3A5 expressed in supersomes assessed as decrease in formation of D-luciferin at 1.89 uM using luciferin-IPA as substrate incubated for 10 mins in presence of NADPH by P450-Glo luminescence assay relative to control; details: probe luciferin-IPA
CYP3A5, sequence (P20815 whole entry): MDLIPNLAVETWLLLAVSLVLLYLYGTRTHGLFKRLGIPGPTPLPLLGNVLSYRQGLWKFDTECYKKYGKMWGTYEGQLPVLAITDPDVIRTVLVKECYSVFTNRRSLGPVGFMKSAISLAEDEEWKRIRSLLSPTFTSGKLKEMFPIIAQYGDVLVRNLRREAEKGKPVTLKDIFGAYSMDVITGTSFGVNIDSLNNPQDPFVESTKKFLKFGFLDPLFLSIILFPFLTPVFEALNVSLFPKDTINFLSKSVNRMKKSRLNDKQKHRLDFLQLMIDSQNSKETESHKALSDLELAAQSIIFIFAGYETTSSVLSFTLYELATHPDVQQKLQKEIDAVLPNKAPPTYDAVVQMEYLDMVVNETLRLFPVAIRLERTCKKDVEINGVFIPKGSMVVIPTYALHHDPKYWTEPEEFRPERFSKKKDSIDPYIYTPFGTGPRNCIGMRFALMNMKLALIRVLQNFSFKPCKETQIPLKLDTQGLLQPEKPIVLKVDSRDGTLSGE

T1 sequence (P08684 whole entry): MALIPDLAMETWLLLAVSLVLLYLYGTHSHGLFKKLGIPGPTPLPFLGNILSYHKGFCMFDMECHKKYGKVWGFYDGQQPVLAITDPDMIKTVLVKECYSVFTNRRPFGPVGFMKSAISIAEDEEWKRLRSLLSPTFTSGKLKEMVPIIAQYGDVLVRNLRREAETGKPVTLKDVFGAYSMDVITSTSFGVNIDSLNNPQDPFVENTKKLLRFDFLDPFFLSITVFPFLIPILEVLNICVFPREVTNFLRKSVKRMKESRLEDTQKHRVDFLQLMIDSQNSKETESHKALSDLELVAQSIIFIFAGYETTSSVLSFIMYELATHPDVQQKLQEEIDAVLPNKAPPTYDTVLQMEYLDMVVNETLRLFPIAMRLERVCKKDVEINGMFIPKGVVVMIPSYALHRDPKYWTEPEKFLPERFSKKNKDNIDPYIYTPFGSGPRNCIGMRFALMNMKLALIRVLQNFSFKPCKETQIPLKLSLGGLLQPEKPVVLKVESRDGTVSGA

Compound: CCC(=O)O[C@]1(C(=O)CCl)[C@@H](C)C[C@H]2[C@@H]3CCC4=CC(=O)C=C[C@]4(C)[C@@]3(F)[C@@H](O)C[C@@]21C [CLOBETASOL PROPIONATE]
- Activity (Cytochrome P450 3A4 [1]): Active
- inhibition (INH) (Cytochrome P450 3A4 [2]): Not Active
- Activity (Cytochrome P450 3A4 [3]): Active
- inhibition (INH) (Cytochrome P450 3A4 [4]): Not Active
- Activity (ASPC1 [5]): Non-Toxic
- Activity (Cytochrome P450 3A4 [6]): Active
- IC50 (Cytochrome P450 3A4 [7]): Not Active
- Activity (ASPC1 [8]): Non-Toxic
- Activity (ASPC1 [9]): Non-Toxic
- inhibition (INH) (Cytochrome P450 2C9): Not Active
- Activity (ASPC1 [10]): Not Active
- inhibition (INH) (Cytochrome P450 2B6): Not Active
- inhibition (INH) (Cytochrome P450 1A2): Not Active
- inhibition at 10 min, 1.89 µM (CYP3A5): 90%

From ChEMBL document CHEMBL4321880 (J Med Chem, 2020)
